Assay results of several laboratories.
Each line is one published result; the experiments were not run side by side.
Target: Phosphatidylinositol 4-kinase beta (PI4KB, Homo sapiens, UniProt Q9UBF8)

Structure (SMILES) | assay | setting | quantity | result
CC1CCCN1c1nccc(-c2cnn3ncccc23)n1 (stereo not shown) | binding | 1 µM | remaining binding | 100%
O=C(Nc1nccs1)C(c1cc(F)ccc1O)N1Cc2ccccc2C1=O (stereo not shown) | enzyme activity, inhibitor | 1 µM | inhibition | 9%
O=C(Nc1cnc(Oc2ccc(F)cc2)nc1)N1CCc2ncccc2[C@@H]1c1ccc(F)cc1 | cell-free assay, competition with immobilised ligand | 1 µM | remaining binding | 89%
c1ccc(CNc2nc(N3CCOc4ccccc43)nc3c2CCCC3)cc1 | target engagement in cells, inhibitor, chemoproteomics | 20 mM | inhibition | -16.5%
CS(=O)(=O)Nc1cccc(-c2csc(NC(=O)CSc3nc4nccnc4c(=O)n3CCc3ccccc3)n2)c1 | enzyme activity, inhibitor | 10 µM | inhibition | 17%
Nc1ncnc2occ(-c3ccc(NC(=O)Nc4cc(C(F)(F)F)ccc4F)cc3)c12 | enzyme activity, inhibitor | 20 µM | remaining activity | 5.9%
O=C(CSc1nc2nccnc2c(=O)n1CCc1ccccc1)Nc1ccccc1 | enzyme activity, inhibitor | 10 µM | inhibition | < 20%
Cc1ccc(C(=O)Nc2ccc(CN3CCN(C)CC3)c(C(F)(F)F)c2)cc1C#Cc1cnc2cccnn12 | enzyme activity, inhibitor | 23.5 nM | remaining activity | 89%
CN(C)CC#Cc1ccc(OCCCc2sc(N3CCc4cccc(C(=O)Nc5nc6ccccc6s5)c4C3)nc2C(=O)O)c(F)c1 | cell-free assay, competition with immobilised ligand | 1 µM | remaining binding | 100%
CCCCNc1ncc2c(-c3ccc(F)cc3)nn(C[C@H]3CC[C@H](N)CC3)c2n1 | target engagement in cells, inhibitor, chemoproteomics | 20 mM | inhibition | 29.3%
